Assay results: ChEMBL document CHEMBL4680071, “Structure guided generation of thieno[3,2-d]pyrimidin-4-amine Mycobacterium tuberculosis bd oxidase inhibitors” (RSC Med Chem, 2021)
pIC50: −log10 of the molar value.

What was measured:
[1] = Inhibition of cytochrome-bd oxidase in Mycobacterium bovis BCG assessed as replicating ATP by measuring ATP depletion incubated for 15 hrs in absence of Q203 by BacTiter-Glo luminescence assay; set-up: species or system Mycobacterium tuberculosis variant bovis BCG
Procedure, shortened: (§1)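 Cultures grown in Middlebrook 7H9 with 0.05% Tween 80, 0.5% glycerol, BSA fraction V, D-glucose and NaCl. Cells pelleted, resuspended in glycerol-free medium at about 10^7 CFU/mL, added to compound dilutions. Plates incubated 15 h at 37°C. BacTiter-Glo reagent added, luminescence read after 12 min to give ATP level. IC50 from curve fitting.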

[2] = Inhibition of cytochrome-bd oxidase in Mycobacterium bovis BCG assessed as replicating ATP by measuring ATP depletion incubated for 15 hrs in presence of Q203 by BacTiter-Glo luminescence assay; set-up: species or system Mycobacterium tuberculosis variant bovis BCG; procedure, shortened: as §1

SMILES	pIC50 [1]	pIC50 [2]
FC(F)(F)Oc1ccc(CNc2ncnc3ccsc23)cc1	< 1.30	1.42
FC(F)(F)c1cccc(CCNc2ncnc3ccsc23)c1	< 1.30	1.59
FS(F)(F)(F)(F)c1ccc(CCNc2ncnc3ccsc23)cc1	< 1.30	1.57
COc1ccc(CCNc2ncnc3ccsc23)cc1	< 1.30	1.37
CC(C)(C)c1ccc(CCNc2ncnc3ccsc23)cc1	< 1.30	2.24
c1ccc(CCNc2ncnc3ccsc23)cc1	< 1.30	1.36
Clc1ccc(CCNc2ncnc3ccsc23)cc1	< 1.30	1.52
FC(F)(F)c1ccc(CCNc2ncnc3ccsc23)cc1	< 1.30	1.48
CN(C)c1ccc(CCNc2ncnc3ccsc23)cc1	< 1.30	1.41
FC(F)(F)Oc1ccc(Nc2ncnc3ccsc23)cc1	< 1.30	1.64
COc1nc2ccc(Br)cc2cc1[C@@H](c1ccccc1)[C@@](O)(CCN(C)C)c1cccc2ccccc12 [BEDAQUILINE]	3.77	4.05
Clc1ccc(CCNc2ncnc3ccsc23)cc1Cl	< 1.30	1.59
FC(F)(F)Oc1ccc(CCNc2ncnc3ccsc23)cc1	< 1.30	1.90
Cc1ccc(CCNc2ncnc3ccsc23)cc1	< 1.30	1.39
FC(F)(F)c1ccc(Oc2ccc(Nc3ncnc4ccccc34)cc2)cc1	< 1.30	3.10
FC(F)(F)c1ccccc1CCNc1ncnc2ccsc12	< 1.30	1.91
COc1ccc(CCNc2ncnc3sccc23)cc1		< 4.30
